EBI2 block – EBI2 (human) antagonism; hit rate 0.81% among 360,000; P32249; AID 651636; inhibition, % at 5 µM; EBI2 beta-arrestin recruitment, luminescence, 7a,25-OHC stimulated; in the data active = inhibition above about 38%;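 note: enzyme fragment complementation signal reports receptor beta-arrestin coupling in cells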
APJ ag – activates the human apelin receptor APJ; P35414; CHO-K1 APJ PathHunter beta-arrestin, luminescence; 0% DMSO wells, 100% apelin; activation, % at 20 µM; hit rate 0.11% among 330,000; AID 2520;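 active = activation more than six SD over the plate average, tested at 20 µM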
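Assay system – PathHunter CHO-K1 APJ (AGTRL-1) beta-arrestin reporter cells · Compound – one dose, 20 µM compound, 1% DMSO · Timing – compound 90 min 25 °C, reagent 1 h · Measured by – luminescence from split beta-galactosidase complementation, Galacton Star/Emerald II substrate · Measure – beta-arrestin recruitment to APJ as agonist activity, luminescent signal · Benchmarks – DMSO vs Apelin-13 10 nM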
APJ antagonist – APJ receptor antagonism; P35414; inhibition, % at 20 µM; CHO-K1 APJ beta-arrestin complementation, luminescence; hit rate 0.32% among 330,000;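 active = inhibition above about 40% at 20 µM, limit read from the data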;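 note: cells challenged with 10 nM apelin-13 agonist together with compound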
CXCR6 block – CXCR6 (human) receptor inhibition | O00574 | CHO-K1 PathHunter CXCR6 beta-arrestin, luminescence | inhibition, % at 20 µM | hit rate 0.36% among 360,000; in the data active = inhibition above about 34%, passing the limit was not always enough;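 note: antagonist mode with CXCL16 agonist at 10 nM final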
Target sequence (O00574 whole entry, looked up): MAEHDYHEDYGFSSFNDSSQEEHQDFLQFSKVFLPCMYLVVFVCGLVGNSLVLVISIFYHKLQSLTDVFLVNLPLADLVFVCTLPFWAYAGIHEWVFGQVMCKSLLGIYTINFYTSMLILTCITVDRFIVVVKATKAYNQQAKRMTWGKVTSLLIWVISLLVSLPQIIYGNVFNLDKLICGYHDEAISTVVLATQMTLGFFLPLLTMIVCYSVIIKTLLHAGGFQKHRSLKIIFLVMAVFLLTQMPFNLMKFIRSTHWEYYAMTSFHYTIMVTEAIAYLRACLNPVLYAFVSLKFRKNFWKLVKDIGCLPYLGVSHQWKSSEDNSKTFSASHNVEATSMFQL
CCR6 antag – antagonists of human CCR6 receptor | P51684 | CHO-K1 CCR6 PathHunter beta-arrestin, luminescence, CCL20-stimulated | inhibition, % at 20 µM | hit rate 0.49% among 340,000 | AID 493098;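 active = compounds whose inhibition of the agonist-driven luminescence signal at 20 µM reaches about 50%, limit read from the data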;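 note: cells stimulated with CCL20 at 14 nM final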
Of the large screens only hits and unclear results are named; the others gave an inactive call; ! = not active in a repeat. This is a sample that favours compounds with a hit; in the whole collection about 1.5% have one here.

O=C1CNC(=S)N1c1nc(-c2ccccc2)cs1	none
O=C1C=C(c2cccc3c2sc2ccccc23)C[C@@H](c2ccc(F)cc2)C1	EBI2 block 67
O=C1/C(=C\c2cccc([N+](=O)[O-])c2O)SC(=S)N1Cc1ccccc1	CXCR6 block 46, CCR6 antag 64 (no result: APJ ag, APJ antagonist)
Cc1cc(C)n(CCc2nc(-c3cccs3)cs2)n1	none
CNc1ccc(N=Nc2cccc3ncccc23)cc1	CXCR6 block 41.4, CCR6 antag 60.9 (no result: APJ ag, APJ antagonist)
C=CC(=O)N1C/C(=C/c2ccc(F)cc2)C(=O)/C(=C\c2ccc(F)cc2)C1	EBI2 block 53, CXCR6 block 72, CCR6 antag 84 (no result: APJ ag, APJ antagonist)
CCC(Cc1ccccc1)NS(=O)(=O)c1csc(C(N)=O)c1 (stereo unspecified)	none
COc1ccccc1NC(=O)C1=C(C)NC(=O)NC1c1cccs1 (stereo unspecified)	none
COc1cc2c(cc1OC)C(C)=NCC2	none
O=[N+]([O-])c1cccc(C=NNc2ccc3ccccc3n2)c1O	CXCR6 block 36.7, CCR6 antag 60.5 (no result: APJ ag, APJ antagonist)
O=[N+]([O-])c1ccc2nc(NN=Cc3ccc(O)cc3)sc2c1	CXCR6 block 55.4, CCR6 antag 78.0 (no result: APJ ag, APJ antagonist)
C[C@@]12CCC3[C@@](CCC4[C@@]3(C)CCC[C@@]4(C)C(=O)N3CCOCC3)(CC1=O)C2 (stereo partly specified)	none
O=C(/C=C/C=C/c1ccc2c(c1)OCO2)N1CCCCC1	none
CSc1ccc(C2=C/C(=C3/SC(=S)NC3=O)c3ccccc3O2)cc1	CXCR6 block 45, CCR6 antag 76 (no result: APJ ag, APJ antagonist)
C=CCC(C(=O)OC)(C(=O)OC)c1ccc(C(F)(F)F)cc1[N+](=O)[O-]	none
O=C(COc1ccccc1)N1CCN(C(=O)c2cccc(F)c2)CC1	none
O=C(NC1CCCC1)c1cc(COc2ccc3ncccc3c2)on1	none
Cc1cc(C)nc(SCc2cc(=O)c(OC(=O)c3ccc(Cl)c([N+](=O)[O-])c3)co2)n1	APJ antagonist 58
O=C(N=Nc1c(O)[nH]c2ccc([N+](=O)[O-])cc12)c1cc(-c2ccccc2Cl)nc2ccccc12	CCR6 antag 65
CC(=O)Nc1ccc(-c2noc(-c3csc([C@@H]4C[C@H](O)[C@@H](CO)O4)n3)n2)cc1	none (no result: APJ ag, APJ antagonist, CCR6 antag)
C/C(=N\Nc1ncc(Cl)cc1Cl)c1ccccn1	EBI2 block 55.9, CXCR6 block 49.6 (no result: APJ ag, APJ antagonist)
COc1cc2c(cc1OC)C(c1ccc(-c3cc(Cl)ccc3Cl)o1)=NCC2	EBI2 block 61.7
Cc1cccc(Cn2c(=O)n(Cc3ccco3)c(=O)c3ccccc32)c1	EBI2 block 61
COc1cc(/C=C2\NC(=S)N(C)C2=O)ccc1O	none
CC(=O)OC[C@]12CC[C@H]3[C@@](C)(CC[C@H]4C(C)(C)CCC[C@]34C)[C@@H]1C[C@H](C1=CC(=O)O[C@@H]1OC(C)=O)O2	APJ ag 11.2 (no result: EBI2 block, CXCR6 block, CCR6 antag)
O=C(CCc1nc2ccccc2c(=O)[nH]1)N1CCCc2ccccc21	none
COc1ccc([C@H]2CC(=O)C=C(c3ccc(Cl)cc3C)C2)cc1	none
Cc1ccc(F)cc1NC(=O)COC(=O)C1CC2CCCC(C1)C2=O (stereo unspecified)	none (no result: APJ ag, APJ antagonist, CCR6 antag)
CCC(CC)c1nnc(NC(=O)c2cc([N+](=O)[O-])ccc2N2CCCCC2)s1	CCR6 antag 71
CCNC(=S)N1CCN(c2ccc([N+](=O)[O-])cc2)CC1	none
Cc1cc(N2C(=O)C=CC2=O)c([N+](=O)[O-])cc1C	CXCR6 block 85 (no result: CCR6 antag)
CCCCOc1ccc(S(=O)(=O)N2CCN(c3ccc(N4CCN(CC)CC4)nn3)CC2)cc1	none
C/C(=C\C(=O)c1ccccc1)Nc1ccc2c(c1)OCO2	none
O=C(COC(=O)C1CCN(S(=O)(=O)c2cccs2)CC1)c1ccc2c(c1)OCCO2	none
NS(=O)(=O)c1ccc(N/N=C/c2ccc(O)c(O)c2O)c([N+](=O)[O-])c1	none (no result: APJ ag, APJ antagonist)
CCOC(=O)C1CCCN(C2=NC(=O)/C(=C/c3ccc(N(C)C)cc3)S2)C1 (stereo unspecified)	EBI2 block 45.0
CCOc1ccc(N=Cc2ccc3ccccc3c2)cc1	none
N#C/C(=C/c1ccc(N2CCCCCC2)o1)c1ccc(Cl)cc1	EBI2 block 42

Screening results as filed in PubChem BioAssay.
